Calls of active or inactive are those of the source. No cut-off for these calls is given here.
Assays:
Raji [1] = experiment: Antitumor activity against human Raji cells xenografted in NOD/SCID nude mouse assessed as reduction in tumor weight at 15 to 30 mg/kg, ip administered once daily for 2 weeks relative to control; type: functional, organism-based
In short: (§1)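 NOD/SCID mice were implanted subcutaneously in the underarm with RAJI cells (5 × 10^6 per 100 μL of RPMI 1640 with 10% serum). Tumours reached […] after 1 week, and mice were then randomised. […] Tumour volume was recorded daily and tumour weight at the end.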

CCRF-CEM = experiment: Antiproliferative activity against human CCRF-CEM cells after 12 hrs by MTT assay; type: functional, cell-based
In short: (§2)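 RAJI, CCRF-CEM and U266B1 cells were seeded at 5 × 10^3 cells per well and exposed to compound for 12 h, with a DMSO vehicle control. MTT at 0.5 mg/mL was added for 4 h at 37 °C, then lysis solution overnight at 37 °C, and A570 was read. Assays were run in triplicate. IC50 was taken from the percentage survival relative to the negative control.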

Raji [2] = experiment: Antiproliferative activity against human Raji cells after 48 hrs by MTT assay; type: functional, cell-based
In short: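 RAJI cells were seeded at 5 × 10^3 cells per well and treated for 48 h, with a DMSO-matched control. MTT at 0.5 mg/mL was added for 4 h at 37 °C, followed by overnight lysis at 37 °C and absorbance at 570 nm. Each assay was done in triplicate. IC50 came from the dose-dependent percentage survival versus the control.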

[3] = Drug uptake in human Raji cells at 1 uM after 6 hrs; type: ADME, cell-based
Homo sapiens [4] = organism: Homo sapiens; experiment: Stabilization of c-Myc G-quadruplex DNA in human Raji cells assessed as downregulation of c-Myc mRNA level at 2 uM after 12 hrs by RT-PCR method relative to control; type: cell-based
In short: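 RAJI, CCRF-CEM and U266B1 grown in RPMI 1640 with 10% fetal calf serum at 37 °C, plated at 1 × 10^6 cells/well overnight, then treated 12 h with 4, 2, 1 or 0.5 μM (DMSO control). RNA (2 μg) reverse-transcribed with oligo dT18/M-MLV; c-MYC, NM23-H2 and β-actin amplified by real-time PCR, checked on 1.5% agarose.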

Homo sapiens [5] = organism: Homo sapiens; experiment: Stabilization of c-Myc G-quadruplex DNA in human Raji cells assessed as downregulation of c-Myc protein level after 6 hrs by Western blot method; type: cell-based
In short: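 Western blot of RAJI cells treated either with 1 μM for 6, 12, 24 and 48 h or with graded concentrations for 6 h. Lysed in 1% NP-40, 50 μg protein/lane on 3–12% SDS-PAGE, nitrocellulose, probed for c-MYC, NM23-H2, GAPDH loading control, HRP secondary with ECL; untreated control, three replicates.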

Raji [6] = experiment: Induction of apoptosis in human Raji cells assessed as early apoptotic cells at 1 uM after 48 hrs by Annexin V-FITC/propidium iodide staining based flow cytometry (reference value: 1.8%); type: functional
In short: (§3)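 RAJI cells exposed to compound or control medium for 12 or 48 h were washed in PBS and resuspended in binding buffer. They were stained with FITC annexin V and PI for 15 min in the dark, and fluorescence was measured by flow cytometry.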

Raji [7] = experiment: Antitumor activity against human Raji cells xenografted in NOD/SCID nude mouse assessed as reduction in tumor volume at 30 mg/kg, ip administered once daily for 2 weeks relative to control; type: functional; in short: as §1
U-266 = experiment: Antiproliferative activity against human U266B1 cells after 12 hrs by MTT assay; type: functional, cell-based; conditions: U-266, 12 h; in short: as §2
Raji [8] = experiment: Cell cycle arrest in human Raji cells assessed as accumulation at G0/G1 phase after 24 hrs by propidium iodide staining based flow cytometry (reference value: 38.5%); type: functional
Homo sapiens [9] = organism: Homo sapiens; experiment: Effect on c-Myc DNA translocated chromosome product in human Raji cells assessed as decrease in amplification of exon-2 after 12 hrs by RT-PCR method; type: cell-based
In short: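 RAJI cells, which retain NHE III1, and CA46 cells, which lack NHE III1 and the P1/P2 promoters, were exposed to graded compound concentrations for 12 h. Total RNA (2 μg) was reverse-transcribed with oligo dT18 and M-MLV. c-MYC exons 1 and 2, NM23-H2 and β-actin were amplified by real-time PCR against untreated cells. Three repeats were done; two-tailed unpaired t-test.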

Raji [10] = experiment: Induction of apoptosis in human Raji cells assessed as upregulation of p27 expression up to 4 uM after 12 hrs by Western blot method; type: functional, cell-based
In short: (§4)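 After compound exposure (12 h for cell-cycle and apoptosis markers), RAJI cells were lysed in 1% NP-40 buffer. Protein at 50 μg per lane was run on 3–12% SDS-PAGE and transferred to nitrocellulose. Blots were probed with primary antibodies (GAPDH as loading reference) and detected with an HRP secondary and enhanced chemiluminescence.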

Raji [11] = experiment: Induction of apoptosis in human Raji cells assessed as downregulation of CDK4 expression after 12 hrs by Western blot method; type: functional, cell-based; in short: as §4
Mus musculus = experiment: Toxicity in NOD/SCID nude mouse xenografted with human Raji cells assessed as reduction in body weight at 15 to 30 mg/kg, ip administered once daily for 2 weeks measured every day during compound dosing; type: organism-based; conditions: in vivo, 336 h
In short: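 NOD/SCID mice implanted subcutaneously in the underarm with 5 × 10^6 RAJI cells in 100 μL RPMI 1640 with 10% serum; tumours grown about 1 week, then mice randomized. Body weight recorded daily; organ weights taken at end.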

Raji [12] = experiment: Cell cycle arrest in human Raji cells assessed as accumulation at G2/M phase after 12 hrs by propidium iodide staining based flow cytometry (reference value: 24.4%); type: functional
Raji [13] = experiment: Induction of apoptosis in human Raji cells assessed as necrotic cells at 0.5 uM after 12 hrs by Annexin V-FITC/propidium iodide staining based flow cytometry relative to control; type: functional; in short: as §3
Raji [14] = experiment: Cell cycle arrest in human Raji cells assessed as accumulation at S phase after 6 hrs by propidium iodide staining based flow cytometry (reference value: 32.2%); type: functional
Raji [15] = experiment: Induction of apoptosis in human Raji cells assessed as necrotic cells at 1 uM after 12 hrs by Annexin V-FITC/propidium iodide staining based flow cytometry relative to control; type: functional; in short: as §3

For CN(C)CCCNc1c2ccccc2nc2c1oc1ccc(OCC3CCN(C)CC3)cc12, the Activity (Raji [1]) was “Active”, the IC50 (CCRF-CEM) was 18.1 µM and the IC50 (Raji [2]) was 4.7 µM. For the same compound, the Drug uptake [3] was “Active”, the Activity (Homo sapiens [4]) was over 80% and the Activity (Homo sapiens [5]) was “Dose-dependent effect”. It also gave an Activity (Raji [6]) of 52.9%, a T/C (Raji [7]) of 26.6% and an IC50 (U-266) of 23 µM. For the same compound, the Activity (Raji [8]) was 56.3%, the Activity (Homo sapiens [9]) was “Dose-dependent effect” and the Activity (Raji [10]) was “Active”. For the same compound, the Activity (Raji [11]) was “Dose-dependent effect”, the Activity (Mus musculus) was “Non-Toxic” and the Activity (Raji [12]) was 29.3%. It also gave an Activity (Raji [13]) of 0%, an Activity (Raji [14]) of 18.1% and an Activity (Raji [15]) of 0%.

Reference: ChEMBL document CHEMBL4011629, “New Disubstituted Quindoline Derivatives Inhibiting Burkitt's Lymphoma Cell Proliferation by Impeding c-MYC Transcription” (J Med Chem, 2017)
